Measurements reported in ChEMBL document CHEMBL4689842, “EUbOPEN Chemogenomics Library wave 1” (2021).

Assays:
Type in all cases: toxicity, cell-based
[1] = system: U2OS; assay: Multiplex assay against U2OS; details: human
Procedure, shortened: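 Live cells carried four stains from seeding: Hoechst33342, BioTracker Green Microtubule Cytoskeleton Dye, MitoTracker Red and Annexin V Alexa Fluor 680. They were imaged on a CQ1 microscope at 37°C and 5% CO2 after compound addition. Using CellPathfinder machine-learning gating, cells were split into Hoechst high-intensity objects or normal cells, normal cells into healthy, pyknosed or fragmented nuclei, and pyknosed cells into mitotic or apoptotic; tubulin, mitochondrial-mass and membrane-permeability phenotypes are per cents of healthy-nucleus cells.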

[2] = system: HEK-293T; assay: Incucyte cell viability with HEK293T; details: human, 10 µM, compound concentration 10 uM; also: filed as whole numbers so only -1 and 0 and 1 occur
[3] = system: U2OS; assay: Incucyte cell viability with U2OS; details: human, 10 µM, compound concentration 10 uM; also: filed as whole numbers so only -1 and 0 and 1 occur
[4] = 12 h, 1 µM, compound concentration 1 uM, replicate 1
[5] = 12 h, 1 µM, compound concentration 1 uM, replicate 2
[6] = 12 h, 10 µM, compound concentration 10 uM, replicate 1
[7] = 12 h, 10 µM, compound concentration 10 uM, replicate 2
[8] = 24 h, 1 µM, compound concentration 1 uM, replicate 1
[9] = 24 h, 1 µM, compound concentration 1 uM, replicate 2
[10] = 24 h, 10 µM, compound concentration 10 uM, replicate 1
[11] = 24 h, 10 µM, compound concentration 10 uM, replicate 2
[12] = 48 h, 1 µM, compound concentration 1 uM, replicate 1
[13] = 48 h, 1 µM, compound concentration 1 uM, replicate 2
[14] = 48 h, 10 µM, compound concentration 10 uM, replicate 1
[15] = 48 h, 10 µM, compound concentration 10 uM, replicate 2
[16] = 18 h, replicate number 1, timepoint 18 hours
[17] = 24 h, replicate number 1, timepoint 24 hours

## N#CCNC(=O)c1ccc(-c2ccnc(Nc3ccc(N4CCOCC4)cc3)n2)cc1 [MOMELOTINIB]
[1]; [4]
  Population Apoptotic (%): 70%
  Population Fragmented Nuclei (%): 12%
  Population Healthy Nuclei (%): 77%
  Population Hoechst High Intensity Objects (%): 5%
  Population Membrane Permeable-Phenotype (%): 9%
  Population Mitochondria Different-Phenotype (%): 6%
  Population Mitotic Cells (%): 29%
  Population Normal (%): 94%
  Population Pyknosed Nuclei (%): 10%
  Population Tubulin-Different-Phenotype (%): 18%
  Total Cell Count: 3583
[1]; [5]
  Population Apoptotic (%): 60%
  Population Fragmented Nuclei (%): 1%
  Population Healthy Nuclei (%): 88%
  Population Hoechst High Intensity Objects (%): 8%
  Population Membrane Permeable-Phenotype (%): 2%
  Population Mitochondria Different-Phenotype (%): 13%
  Population Mitotic Cells (%): 40%
  Population Normal (%): 91%
  Population Pyknosed Nuclei (%): 9%
  Population Tubulin-Different-Phenotype (%): 11%
  Total Cell Count: 3119
[1]; [6]
  Population Apoptotic (%): 44%
  Population Fragmented Nuclei (%): 18%
  Population Healthy Nuclei (%): 57%
  Population Hoechst High Intensity Objects (%): 6%
  Population Membrane Permeable-Phenotype (%): 10%
  Population Mitochondria Different-Phenotype (%): 20%
  Population Mitotic Cells (%): 55%
  Population Normal (%): 93%
  Population Pyknosed Nuclei (%): 23%
  Population Tubulin-Different-Phenotype (%): 20%
  Total Cell Count: 180
[1]; [7]
  Population Apoptotic (%): 13%
  Population Fragmented Nuclei (%): 27%
  Population Healthy Nuclei (%): 47%
  Population Hoechst High Intensity Objects (%): 10%
  Population Membrane Permeable-Phenotype (%): 0%
  Population Mitochondria Different-Phenotype (%): 6%
  Population Mitotic Cells (%): 86%
  Population Normal (%): 89%
  Population Pyknosed Nuclei (%): 24%
  Population Tubulin-Different-Phenotype (%): 6%
  Total Cell Count: 56
[1]; [8]
  Population Apoptotic (%): 42%
  Population Fragmented Nuclei (%): 14%
  Population Healthy Nuclei (%): 78%
  Population Hoechst High Intensity Objects (%): 3%
  Population Membrane Permeable-Phenotype (%): 10%
  Population Mitochondria Different-Phenotype (%): 9%
  Population Mitotic Cells (%): 57%
  Population Normal (%): 96%
  Population Pyknosed Nuclei (%): 7%
  Population Tubulin-Different-Phenotype (%): 17%
  Total Cell Count: 3609
[1]; [9]
  Population Apoptotic (%): 66%
  Population Fragmented Nuclei (%): 7%
  Population Healthy Nuclei (%): 86%
  Population Hoechst High Intensity Objects (%): 10%
  Population Membrane Permeable-Phenotype (%): 6%
  Population Mitochondria Different-Phenotype (%): 15%
  Population Mitotic Cells (%): 33%
  Population Normal (%): 89%
  Population Pyknosed Nuclei (%): 5%
  Population Tubulin-Different-Phenotype (%): 8%
  Total Cell Count: 3108
[1]; [10]
  Population Apoptotic (%): 61%
  Population Fragmented Nuclei (%): 20%
  Population Healthy Nuclei (%): 46%
  Population Hoechst High Intensity Objects (%): 8%
  Population Membrane Permeable-Phenotype (%): 13%
  Population Mitochondria Different-Phenotype (%): 20%
  Population Mitotic Cells (%): 38%
  Population Normal (%): 91%
  Population Pyknosed Nuclei (%): 33%
  Population Tubulin-Different-Phenotype (%): 20%
  Total Cell Count: 194
[1]; [11]
  Population Apoptotic (%): 45%
  Population Fragmented Nuclei (%): 31%
  Population Healthy Nuclei (%): 52%
  Population Hoechst High Intensity Objects (%): 5%
  Population Membrane Permeable-Phenotype (%): 28%
  Population Mitochondria Different-Phenotype (%): 34%
  Population Mitotic Cells (%): 54%
  Population Normal (%): 94%
  Population Pyknosed Nuclei (%): 16%
  Population Tubulin-Different-Phenotype (%): 14%
  Total Cell Count: 59
[1]; [12]
  Population Apoptotic (%): 27%
  Population Fragmented Nuclei (%): 9%
  Population Healthy Nuclei (%): 82%
  Population Hoechst High Intensity Objects (%): 3%
  Population Membrane Permeable-Phenotype (%): 2%
  Population Mitochondria Different-Phenotype (%): 18%
  Population Mitotic Cells (%): 72%
  Population Normal (%): 96%
  Population Pyknosed Nuclei (%): 7%
  Population Tubulin-Different-Phenotype (%): 19%
  Total Cell Count: 3211
[1]; [13]
  Population Apoptotic (%): 100%
  Population Fragmented Nuclei (%): 7%
  Population Healthy Nuclei (%): 89%
  Population Hoechst High Intensity Objects (%): 2%
  Population Membrane Permeable-Phenotype (%): 8%
  Population Mitochondria Different-Phenotype (%): 17%
  Population Mitotic Cells (%): 0%
  Population Normal (%): 97%
  Population Pyknosed Nuclei (%): 2%
  Population Tubulin-Different-Phenotype (%): 22%
  Total Cell Count: 3226
[1]; [14]
  Population Apoptotic (%): 72%
  Population Fragmented Nuclei (%): 29%
  Population Healthy Nuclei (%): 26%
  Population Hoechst High Intensity Objects (%): 4%
  Population Membrane Permeable-Phenotype (%): 20%
  Population Mitochondria Different-Phenotype (%): 20%
  Population Mitotic Cells (%): 27%
  Population Normal (%): 95%
  Population Pyknosed Nuclei (%): 43%
  Population Tubulin-Different-Phenotype (%): 25%
  Total Cell Count: 241
[1]; [15]
  Population Apoptotic (%): 53%
  Population Fragmented Nuclei (%): 33%
  Population Healthy Nuclei (%): 44%
  Population Hoechst High Intensity Objects (%): 11%
  Population Membrane Permeable-Phenotype (%): 26%
  Population Mitochondria Different-Phenotype (%): 38%
  Population Mitotic Cells (%): 46%
  Population Normal (%): 88%
  Population Pyknosed Nuclei (%): 22%
  Population Tubulin-Different-Phenotype (%): 26%
  Total Cell Count: 71
[2]; 0 h, replicate number 1, timepoint 0 hours
  Growth Rate: 0
[2]; [16]
  Growth Rate: 0
[2]; 18 h, replicate number 2, timepoint 18 hours
  Growth Rate: 1
[2]; [17]
  Growth Rate: 0
[3]; 0 h, replicate number 2, timepoint 0 hours
  Growth Rate: 1
[3]; 12 h, replicate number 1, timepoint 12 hours
  Growth Rate: 1
[3]; [16]
  Growth Rate: 0
[3]; [17]
  Growth Rate: 0
